Format in all cases: functional
The subject of experiment [1] is Staphylococcus aureus. Description: Antibacterial activity against Staphylococcus aureus assessed as inhibition of microbial growth incubated for 18 to 22 hrs by broth microdilution method. The method in brief: (§1)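 Broth microdilution in Mueller-Hinton II broth following NCCLS recommendations; compounds dissolved in DMSO.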
Experiment [2] has as its system Staphylococcus warneri. Nature of the experiment: Antibacterial activity against Staphylococcus warneri assessed as inhibition of microbial growth incubated for 18 to 22 hrs by broth microdilution method. The gist of the method: as §1
In experiment [3] the test system is Enterococcus faecalis. Nature of the experiment: Antibacterial activity against Streptococcus faecalis assessed as inhibition of microbial growth incubated for 18 to 22 hrs by broth microdilution method. The method in brief:
as §1

The test system of experiment [4] is Escherichia coli. Description: Antibacterial activity against Escherichia coli assessed as inhibition of microbial growth incubated for 18 to 22 hrs by broth microdilution method. The gist of the method:
as §1

The subject of experiment [5] is Proteus mirabilis. Description: Antibacterial activity against Proteus mirabilis assessed as inhibition of microbial growth incubated for 18 to 22 hrs by broth microdilution method. The gist of the method:
as §1

Experiment [6] deals with Enterobacter. Nature of the experiment: Antibacterial activity against Enterobacter spp. assessed as inhibition of microbial growth incubated for 18 to 22 hrs by broth microdilution method. The method in brief: as §1
Experiment [7] has as its system Klebsiella oxytoca. Description: Antibacterial activity against Klebsiella oxytoca assessed as inhibition of microbial growth incubated for 18 to 22 hrs by broth microdilution method. The method in brief:
as §1

For experiment [8], the system named is Candida albicans. Nature of the experiment: Antifungal activity against Candida albicans clinical isolates assessed as inhibition of microbial growth incubated for 24 hrs by broth microdilution method. The method in brief: (§2)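 Twenty-two clinical Candida isolates (8 C. albicans, 4 C. glabrata, 3 C. tropicalis, 3 C. krusei, 2 C. parapsilosis, 2 C. sake) were identified by colony morphology and biochemistry and subcultured at 35 °C for purity. Compounds were dissolved in DMSO and tested by broth microdilution in Sabouraud dextrose broth per NCCLS/CLSI/EUCAST guidance. Values are geometric mean MIC per species (µg/mL).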

Experiment [9] relates to Nakaseomyces glabratus. Description: Antifungal activity against Candida glabrata clinical isolates assessed as inhibition of microbial growth incubated for 24 hrs by broth microdilution method. The method in brief:
as §2

Experiment [10] concerns Candida tropicalis. Nature of the experiment: Antifungal activity against Candida tropicalis clinical isolates assessed as inhibition of microbial growth incubated for 24 hrs by broth microdilution method. The gist of the method: as §2
Experiment [11] concerns Pichia kudriavzevii. Description: Antifungal activity against Candida krusei clinical isolates assessed as inhibition of microbial growth incubated for 24 hrs by broth microdilution method. The method in brief: as §2
The subject of experiment [12] is Candida parapsilosis. Nature of the experiment: Antifungal activity against Candida parapsilosis clinical isolates assessed as inhibition of microbial growth incubated for 24 hrs by broth microdilution method. As to conditions: Lodderomyces parapsilosis. The gist of the method: as §2
Experiment [13] concerns [Candida] sake. Description: Antifungal activity against Candida sake clinical isolates assessed as inhibition of microbial growth incubated for 24 hrs by broth microdilution method. As to conditions: Fermentozyma sake. The gist of the method:
as §2

A value given as a limit tells only on which side of the number the result lay.

In the case of `O=C1CS/C(=N/N=C\c2cccc([N+](=O)[O-])c2)N1Cc1ccccc1`, the MIC in [1], in [2], in experiment [3], in [4], in [5] and in [6] was at least 256 µg/mL in each case. Moreover, the MIC in experiment [7] was at least 256 µg/mL; in experiment [8], 2 µg/mL; in experiment [9], 2 µg/mL; in experiment [10], 2 µg/mL; in experiment [11], 2 µg/mL; in [12], 2 µg/mL. Also, in experiment [13], the MIC was found to be 8 µg/mL.
On to `O=C1CS/C(=N/N=C\c2ccncc2)N1Cc1ccccc1`, for which the MIC in experiment [1], in experiment [2], in experiment [3], in experiment [4], in experiment [5] and in [6] was at least 256 µg/mL in each case. Besides, the MIC in [7] is at least 256 µg/mL; in experiment [8], 256 µg/mL; in experiment [9] it was 256 µg/mL; in experiment [10], 256 µg/mL; in experiment [11], 256 µg/mL; in experiment [12], 256 µg/mL. Moreover, the MIC in experiment [13] turned out to be 256 µg/mL.
With `C/C(=N/N=C1/SCC(=O)N1Cc1ccccc1)c1ccsc1`, the MIC in experiment [1], in experiment [2], in experiment [3], in experiment [4], in experiment [5] and in [6] was at least 256 µg/mL throughout. For the same compound, the MIC is at least 256 µg/mL in experiment [7]; 256 µg/mL in experiment [8]; 4 µg/mL in experiment [9]; 128 µg/mL in experiment [10]; 128 µg/mL in experiment [11]; 128 µg/mL in experiment [12]. Also, in [13], the MIC turned out to be 128 µg/mL.
On to `C/C(=N/N=C1/SCC(=O)N1Cc1ccccc1)c1ccccc1[N+](=O)[O-]`, for which the MIC in [1], in experiment [2], in experiment [3], in [4], in experiment [5] and in experiment [6] was at least 256 µg/mL in each case. Further, the MIC in [7] is at least 256 µg/mL; in [8], 2 µg/mL; in experiment [9] it was 2 µg/mL; in experiment [10], 2 µg/mL; in experiment [11], 8 µg/mL; in experiment [12], 2 µg/mL. Further, the MIC in experiment [13] turned out to be 4 µg/mL.
Regarding `C/C(=N/N=C1/SCC(=O)N1Cc1ccccc1)c1cccc([N+](=O)[O-])c1`, the MIC in experiment [1], in experiment [2], in experiment [3], in experiment [4], in experiment [5] and in [6] was at least 256 µg/mL in each case. The MIC in experiment [7] is at least 256 µg/mL; in [8] it was 4 µg/mL; in experiment [9], 2 µg/mL; in experiment [10] it was 8 µg/mL; in experiment [11] it was 4 µg/mL; in experiment [12], 16 µg/mL. For the same compound, the MIC in experiment [13] is 8 µg/mL.
For `O=C1CS/C(=N/N=C\c2ccccc2[N+](=O)[O-])N1Cc1ccccc1`, the MIC in [1], in [2], in [3], in experiment [4], in experiment [5] and in experiment [6] was at least 256 µg/mL in each case. Also, the MIC in experiment [7] is at least 256 µg/mL; in experiment [8] it was 2 µg/mL; in experiment [9], 2 µg/mL; in experiment [10], 2 µg/mL; in experiment [11], 2 µg/mL; in experiment [12], 2 µg/mL. Also, in [13], the MIC was found to be 4 µg/mL.
As to `C/C(=N/N=C1/SCC(=O)N1Cc1ccccc1)c1ccc(Cl)s1`, the MIC in experiment [1], in experiment [2], in experiment [3], in experiment [4], in experiment [5] and in [6] was at least 256 µg/mL throughout. Further, the MIC in [7] is at least 256 µg/mL; in [8], 256 µg/mL; in experiment [9] it was 8 µg/mL; in experiment [10], 256 µg/mL; in experiment [11], 128 µg/mL; in experiment [12] it was 128 µg/mL. Further, in experiment [13], the MIC worked out at 128 µg/mL.
For `O=C1CS/C(=N/N=C\c2ccccc2)N1Cc1ccccc1`, the MIC in experiment [1], in experiment [2], in experiment [3], in [4], in [5] and in [6] was at least 256 µg/mL throughout. Also, the MIC in experiment [7] is at least 256 µg/mL; in experiment [8], 4 µg/mL; in experiment [9] it was 4 µg/mL; in experiment [10], 16 µg/mL; in [11] it was 16 µg/mL; in [12], 4 µg/mL. Also, the MIC in experiment [13] is 16 µg/mL.
As to `O=C1CS/C(=N/N=C\c2ccccn2)N1Cc1ccccc1`, the MIC in experiment [1], in experiment [2], in [3], in experiment [4], in experiment [5] and in experiment [6] was at least 256 µg/mL each time. Also, the MIC in experiment [7] was at least 256 µg/mL; in experiment [8] it was 4 µg/mL; in experiment [9], 4 µg/mL; in [10] it was 4 µg/mL; in experiment [11] it was 4 µg/mL; in [12] it was 16 µg/mL. Also, the MIC in experiment [13] amounted to 2 µg/mL.
Take `C/C(=N/N=C1/SCC(=O)N1Cc1ccccc1)c1ccc([N+](=O)[O-])cc1`: the MIC in experiment [1], in [2], in [3], in [4], in [5] and in experiment [6] was at least 256 µg/mL throughout. For the same compound, the MIC is at least 256 µg/mL in experiment [7]; 8 µg/mL in experiment [8]; 4 µg/mL in experiment [9]; 8 µg/mL in experiment [10]; 4 µg/mL in experiment [11]; 4 µg/mL in [12]. For the same compound, in experiment [13], the MIC was found to be 8 µg/mL.
`C/C(=N/N=C1/SCC(=O)N1Cc1ccccc1)c1ccccc1`: the MIC in [1], in [2], in experiment [3], in [4], in experiment [5] and in experiment [6] was at least 256 µg/mL throughout. The MIC in experiment [7] was at least 256 µg/mL; in experiment [8] it was 8 µg/mL; in experiment [9], 4 µg/mL; in experiment [10], 128 µg/mL; in [11] it was 4 µg/mL; in experiment [12], 4 µg/mL. Besides, the MIC in experiment [13] was 4 µg/mL.
Take `C/C(=N/N=C1/SCC(=O)N1Cc1ccccc1)c1cccs1`: the MIC in experiment [1], in experiment [2], in experiment [3], in [4], in experiment [5] and in experiment [6] was at least 256 µg/mL in each case. For the same compound, the MIC is at least 256 µg/mL in experiment [7]; 2 µg/mL in experiment [8]; 4 µg/mL in [9]; 16 µg/mL in experiment [10]; 4 µg/mL in experiment [11]; 8 µg/mL in experiment [12]. Moreover, the MIC in experiment [13] came to 8 µg/mL.
Take `O=C1CS/C(=N/N=C\c2ccc([N+](=O)[O-])cc2)N1Cc1ccccc1`: the MIC in experiment [1], in [2], in experiment [3], in experiment [4], in experiment [5] and in [6] was at least 256 µg/mL each time. Besides, the MIC in experiment [7] was at least 256 µg/mL; in experiment [8], 4 µg/mL; in [9], 2 µg/mL; in [10], 8 µg/mL; in experiment [11], 16 µg/mL; in experiment [12] it was 2 µg/mL. The MIC in experiment [13] came out at 4 µg/mL.
`O=C1CS/C(=N/N=C\c2cccnc2)N1Cc1ccccc1`: the minimal inhibitory concentration (MIC) in experiment [1], in experiment [2], in [3], in experiment [4], in [5] and in experiment [6] was at least 256 µg/mL throughout. Besides, the MIC is at least 256 µg/mL in [7]; 256 µg/mL in [8]; 256 µg/mL in experiment [9]; 256 µg/mL in experiment [10]; 256 µg/mL in experiment [11]; 256 µg/mL in experiment [12]. For the same compound, the MIC in experiment [13] was 256 µg/mL.
Turning to `CC1=C(/C=N\N=C2\SCC(=O)N2Cc2ccccc2)C(C)(C)CC=C1`, the MIC in experiment [1], in [2], in experiment [3], in [4], in experiment [5] and in [6] was at least 256 µg/mL each time. Also, the MIC in [7] is at least 256 µg/mL; in experiment [8], 4 µg/mL; in experiment [9], 4 µg/mL; in experiment [10], 2 µg/mL; in [11] it was 4 µg/mL; in [12], 4 µg/mL. The MIC in experiment [13] was determined as 2 µg/mL.
As for `C/C(=N/N=C1/SCC(=O)N1Cc1ccccc1)c1ccccn1`, the MIC in experiment [1], in experiment [2], in [3], in experiment [4], in [5] and in experiment [6] was at least 256 µg/mL each time. The MIC in [7] was at least 256 µg/mL; in experiment [8], 256 µg/mL; in [9], 16 µg/mL; in experiment [10], 28 µg/mL; in experiment [11] it was 256 µg/mL; in [12] it was 256 µg/mL. Moreover, the MIC in [13] turned out to be 256 µg/mL.

Source of the values: ChEMBL document CHEMBL4190362, “Synthesis, biological evaluation and quantitative structure-active relationships of 1,3-thiazolidin-4-one derivatives. A promising chemical scaffold endowed with high antifungal potency and low cytotoxicity” (Eur J Med Chem, 2017).
